How the values were obtained:
[1] = tested on: melan-a melanocytes; test: Confocal immunofluorescence microscopy of tyrosinase localization; assay type: cell-based, mouse
[2] = molecular target: T1, melan-a tyrosinase (Mus musculus, UniProt P11344); assay type: biochemical; settings: for type of tyrosinase inhibition: Lineweaver–Burk plot, L-DOPA
T1 sequence (P11344 19-533): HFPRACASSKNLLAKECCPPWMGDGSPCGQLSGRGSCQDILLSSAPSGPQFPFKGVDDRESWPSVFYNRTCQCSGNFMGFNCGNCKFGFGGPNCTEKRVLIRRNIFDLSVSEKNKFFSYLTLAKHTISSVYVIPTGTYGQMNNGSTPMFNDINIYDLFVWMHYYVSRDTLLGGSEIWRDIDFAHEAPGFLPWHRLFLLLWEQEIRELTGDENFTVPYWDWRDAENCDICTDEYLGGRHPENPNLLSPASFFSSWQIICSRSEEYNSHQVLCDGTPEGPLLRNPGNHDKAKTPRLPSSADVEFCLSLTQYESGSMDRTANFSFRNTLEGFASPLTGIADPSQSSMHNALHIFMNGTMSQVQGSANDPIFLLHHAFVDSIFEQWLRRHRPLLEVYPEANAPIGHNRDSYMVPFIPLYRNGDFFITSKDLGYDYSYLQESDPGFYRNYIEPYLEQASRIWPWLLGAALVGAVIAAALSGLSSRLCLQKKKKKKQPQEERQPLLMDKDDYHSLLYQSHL

[3] = tested on: tyrosinase/TRP-1 complex; test: Co-immunoprecipitation with antibody against TRP-1; assay type: cell-based, mouse; settings: 3 days, forskolin-supplemented medium
[4] = tested on: melan-a melanocytes; test: Sulforhodamine B cytotoxicity assay; assay type: cell-based, mouse; settings: 3 days, with or without forskolin
Procedure, shortened: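 Melan-a cells in RPMI-1640 with 5% FBS and antibiotics were seeded at 20 000 cells/0.1 mL/well. They were exposed to the test compound for 72 h in medium with 20 nM TPA, 1 μM forskolin, or vehicle alone. Viability was read by the sulforhodamine B colorimetric assay. Values are mean ± SD of triplicate experiments.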

[5] = tested on: MITF, tyrosinase, TRP-1; assay type: cell-based, mouse; settings: 1 day, forskolin-supplemented medium
Procedure, shortened: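 Melan-a cells were co-treated with 1 μM forskolin, with or without the test compound, for 1 day. Proteins were extracted in PhosphoSafe buffer, run on 10% SDS-PAGE, semidry-transferred to PVDF and blocked in 3% BSA. Blots were probed for tyrosinase, TRP-1, TRP-2, MITF and β-actin, then HRP secondary antibodies (1 h, room temperature). Detection was by ECL, with stripping before reprobing.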

[6] = molecular target: T2, tyrosinase (Mus musculus, UniProt P11344); test: Tyrosinase activity in treated melan-a cells; assay type: cell-based; settings: 60 μM, 3 days, 20 nM TPA; TPA alone 100%
T2 sequence (P11344 19-533): T1 sequence (P11344 19-533)

[7] = tested on: tyrosinase; test: Glycosylation analysis of tyrosinase; assay type: cell-based, mouse; settings: forskolin-supplemented medium, Endo H digestion

colocalization of calnexin and tyrosinase ([1]; 85 μM, 1 day, positive control)	Vmax [2]	type of tyrosinase inhibition [2]	reversibility of binding to tyrosinase ([2]; tyrosinase mixed with compound 24 h prior to kinetic analysis)	tyrosinase activity [6] [%]	SMILES	colocalization of tyrosinase and Lamp-1 ([1]; 15 μM, 4 days)	tyrosinase localization (calnexin/ER, Lamp-1/lysosome) ([1]; 60 μM, 3 days)	tyrosinase co-immunoprecipitated with TRP-1 [3]	cytotoxic effect [4]	TRP-1 expression [5]	expression of MITF [5]	expression of tyrosinase [5]	immature Endo H-sensitive form of tyrosinase [7]
					CC(=O)[C@H]1CC[C@H]2[C@@H]3CCC4=CC(=O)CC[C@]4(C)[C@H]3CC[C@]12C [progesterone]	Colocalization of both tyrosinase and Lamp-1 were also observed							
clearly colocalize to the ER	2.5 × 10^–4 ΔA490/s	noncompetitive			Oc1ccc(/C=C/c2cc(O)cc(O)c2)cc1 [resveratrol, reference compound]								
		noncompetitive	likely reversible	65	OC[C@H]1O[C@@H](Oc2c(O)cc(O)cc2/C=C/c2ccc(O)cc2)[C@H](O)[C@@H](O)[C@@H]1O [Compound 1, 2,3,5,4′-Tetrahydroxystilbene-2-O-β-D-glucopyranoside]		no aberrant tyrosinase is trapped in the ER and lysosome	reduction of immunoprecipitated tyrosinase	did not exert any cytotoxic effect	not prominent	suppressed	suppressed	No immature Endo H-sensitive form of tyrosinase was present

From paper PMC4076036 (Journal of Natural Products, 2014)
